Columns and labels:
[1] = molecular target: T1, 3-hydroxy-3-methylglutaryl-coenzyme A reductase (Mus musculus) (UniProt Q01237); assay: In Vivo effect for the hypolipidemic activity on HMG-CoA reductase in CF1 mice after 16 days of oral administration at a dose of 10 mg/kg; format: organism-based; parameters: dose 10 mg/kg
T1 sequence (whole entry): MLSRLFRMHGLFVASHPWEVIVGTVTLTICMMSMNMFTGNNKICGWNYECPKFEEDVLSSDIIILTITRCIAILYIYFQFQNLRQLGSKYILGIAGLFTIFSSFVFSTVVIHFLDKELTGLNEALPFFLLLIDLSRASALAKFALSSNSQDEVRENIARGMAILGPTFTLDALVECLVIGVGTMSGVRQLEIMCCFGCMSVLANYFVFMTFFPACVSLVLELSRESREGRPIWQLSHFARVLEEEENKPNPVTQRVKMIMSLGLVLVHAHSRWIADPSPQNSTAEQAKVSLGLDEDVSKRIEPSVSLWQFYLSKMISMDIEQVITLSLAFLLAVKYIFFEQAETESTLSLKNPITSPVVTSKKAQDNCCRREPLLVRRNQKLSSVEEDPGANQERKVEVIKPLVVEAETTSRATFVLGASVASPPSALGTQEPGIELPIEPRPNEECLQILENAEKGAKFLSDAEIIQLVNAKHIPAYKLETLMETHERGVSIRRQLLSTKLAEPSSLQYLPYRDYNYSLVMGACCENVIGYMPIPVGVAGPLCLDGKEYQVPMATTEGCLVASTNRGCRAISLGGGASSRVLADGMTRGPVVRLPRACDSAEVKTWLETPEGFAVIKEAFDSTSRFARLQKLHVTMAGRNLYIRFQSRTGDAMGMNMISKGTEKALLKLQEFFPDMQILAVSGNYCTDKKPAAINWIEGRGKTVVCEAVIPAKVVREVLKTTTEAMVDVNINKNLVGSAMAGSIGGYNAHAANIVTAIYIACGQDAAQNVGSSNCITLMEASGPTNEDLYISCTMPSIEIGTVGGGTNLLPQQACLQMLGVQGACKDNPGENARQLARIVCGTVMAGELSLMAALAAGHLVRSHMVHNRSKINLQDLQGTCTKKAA
Procedure, shortened: (§1)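 CF1 male mice are dosed orally at 10–60 mg/kg per day for 16 days, with 1% CMC as the control vehicle. Liver is homogenized at 10% in 0.25 M sucrose + 0.001 M EDTA, pH 7.2. Enzymes are assayed by literature methods, with Lowry protein. Activity is given as % of control (X ± SD, N = 6), with p from Student's t test.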

[2] = molecular target: T2, Sterol O-acyltransferase 1 (Mus musculus) (UniProt Q61263); assay: In Vivo effect for the hypolipidemic activity on Acyl-COA cholesterol acyltransferase in CF1 mice after 16 days of oral administration at a dose of 40 mg/kg; format: functional, organism-based; parameters: dose 40 mg/kg; procedure, shortened: as §1
T2 sequence (whole entry): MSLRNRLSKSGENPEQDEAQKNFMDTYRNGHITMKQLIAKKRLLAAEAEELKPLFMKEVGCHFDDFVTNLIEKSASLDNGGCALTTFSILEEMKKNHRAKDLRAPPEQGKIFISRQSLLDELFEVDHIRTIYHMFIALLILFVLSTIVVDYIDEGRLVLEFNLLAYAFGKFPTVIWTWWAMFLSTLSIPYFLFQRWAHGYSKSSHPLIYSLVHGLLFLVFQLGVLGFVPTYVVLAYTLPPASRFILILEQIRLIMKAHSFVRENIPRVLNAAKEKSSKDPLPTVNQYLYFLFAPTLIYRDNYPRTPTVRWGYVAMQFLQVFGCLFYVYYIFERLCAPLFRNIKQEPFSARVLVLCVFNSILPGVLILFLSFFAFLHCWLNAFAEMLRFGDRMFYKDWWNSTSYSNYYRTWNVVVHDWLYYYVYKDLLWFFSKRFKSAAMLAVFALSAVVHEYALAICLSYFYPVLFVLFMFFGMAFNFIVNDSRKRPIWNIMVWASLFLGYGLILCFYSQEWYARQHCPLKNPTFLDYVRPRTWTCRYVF

Rattus norvegicus = assay: Compound was evaluated for the hypolipidemic activity at 20 mg/kg per day orally for 14 days on cholesterol content in rat HDL; format: functional; conditions: route oral
Procedure, shortened: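 Male Sprague–Dawley rats (~300 g) were dosed orally each day. Blood was drawn from the abdominal vein. Lipoprotein fractions (chylomicron, VLDL, LDL, HDL) were separated by the Hatch–Lees and Havel methods. Each fraction was assayed for cholesterol, triglyceride (enzymatic kit), neutral lipids, phospholipids and Lowry protein. Values are % of 1% CMC vehicle control, N = 6.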

[3] = molecular target: T3, ATP-citrate synthase (Mus musculus) (UniProt Q91V92); assay: In Vivo effect for the hypolipidemic activity on ATP-Citrate Lyase in CF1 mice after 16 days of oral administration at a dose of 20 mg/kg; format: organism-based; parameters: dose 20 mg/kg; procedure, shortened: as §1
T3 sequence (whole entry): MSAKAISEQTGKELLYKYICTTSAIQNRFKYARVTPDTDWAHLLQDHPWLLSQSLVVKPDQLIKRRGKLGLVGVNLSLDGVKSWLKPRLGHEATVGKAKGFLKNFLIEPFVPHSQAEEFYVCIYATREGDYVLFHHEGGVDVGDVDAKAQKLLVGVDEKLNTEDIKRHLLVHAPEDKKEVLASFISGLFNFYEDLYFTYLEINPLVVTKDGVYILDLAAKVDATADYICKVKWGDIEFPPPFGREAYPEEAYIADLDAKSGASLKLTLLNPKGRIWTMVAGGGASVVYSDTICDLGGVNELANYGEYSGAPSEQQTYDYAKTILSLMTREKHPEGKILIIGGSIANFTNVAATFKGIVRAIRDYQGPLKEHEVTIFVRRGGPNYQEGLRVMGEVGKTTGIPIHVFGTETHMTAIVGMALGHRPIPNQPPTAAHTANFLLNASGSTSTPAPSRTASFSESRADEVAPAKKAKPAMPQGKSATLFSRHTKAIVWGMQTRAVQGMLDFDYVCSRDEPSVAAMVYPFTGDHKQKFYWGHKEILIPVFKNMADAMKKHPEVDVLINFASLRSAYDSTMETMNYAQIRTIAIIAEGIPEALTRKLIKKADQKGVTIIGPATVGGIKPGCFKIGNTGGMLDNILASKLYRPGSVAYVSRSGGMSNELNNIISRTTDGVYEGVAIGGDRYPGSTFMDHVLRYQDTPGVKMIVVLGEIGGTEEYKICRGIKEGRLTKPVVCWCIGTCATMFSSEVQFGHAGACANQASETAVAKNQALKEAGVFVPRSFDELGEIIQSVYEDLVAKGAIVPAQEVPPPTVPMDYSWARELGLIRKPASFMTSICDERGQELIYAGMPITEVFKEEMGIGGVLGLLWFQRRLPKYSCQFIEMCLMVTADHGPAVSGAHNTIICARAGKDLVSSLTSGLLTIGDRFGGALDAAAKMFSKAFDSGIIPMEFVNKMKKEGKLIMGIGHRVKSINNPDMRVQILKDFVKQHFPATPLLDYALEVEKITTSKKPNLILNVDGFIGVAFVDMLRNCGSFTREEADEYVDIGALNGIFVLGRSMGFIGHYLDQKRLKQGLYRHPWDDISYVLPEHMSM

COc1ccc(C2C(=O)c3ccccc3C2=O)cc1 [ANISINDIONE]
Control [1]: 116% | Control [2]: 42% | Control (Rattus norvegicus): 216% | Control [3]: 43%

From ChEMBL document CHEMBL1123129, “Hypolipidemic activity of indan-1,3-dione derivatives in rodents” (J Med Chem, 1985)
